Measured values from ChEMBL document CHEMBL1138085, “Thiazolo[5,4-f]quinazolin-9-ones, inhibitors of glycogen synthase kinase-3” (Bioorg Med Chem Lett, 2006).

How the values were obtained:
[1] = target: Glycogen synthase kinase-3 (Homo sapiens, UniProt P49840+P49841); test: Inhibition of GSK3alpha/beta in presence of 15 uM ATP; assay type: protein assay
Summary of the method: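 Assayed against GSK-3α/β using GS-1 peptide as substrate, final ATP 15 μM; conditions otherwise follow earlier published method.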

[2] = target: Cyclin-dependent kinase 1/cyclin B (Homo sapiens, UniProt P06493); test: Inhibition of CDK1/cyclinB in presence of 15 uM ATP; assay type: protein-complex assay
[3] = target: Cyclin-dependent kinase 5/CDK5 activator 1 (Homo sapiens, UniProt Q00535); test: Inhibition of CDK5/p25 in presence of 15 uM ATP; assay type: protein-complex assay
Cyclin-dependent kinase 5/CDK5 activator 1, sequence (Q00535 whole entry): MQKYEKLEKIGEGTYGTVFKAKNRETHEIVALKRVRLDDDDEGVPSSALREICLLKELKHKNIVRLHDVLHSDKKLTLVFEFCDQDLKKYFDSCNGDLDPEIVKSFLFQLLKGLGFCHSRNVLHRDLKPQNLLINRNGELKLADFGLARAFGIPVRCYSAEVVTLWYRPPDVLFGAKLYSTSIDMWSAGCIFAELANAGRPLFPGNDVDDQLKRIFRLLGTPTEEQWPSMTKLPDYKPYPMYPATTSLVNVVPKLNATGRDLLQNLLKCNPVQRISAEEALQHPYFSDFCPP
Cyclin-dependent kinase 5/CDK5 activator 1, sequence (Q15078 whole entry, further chain): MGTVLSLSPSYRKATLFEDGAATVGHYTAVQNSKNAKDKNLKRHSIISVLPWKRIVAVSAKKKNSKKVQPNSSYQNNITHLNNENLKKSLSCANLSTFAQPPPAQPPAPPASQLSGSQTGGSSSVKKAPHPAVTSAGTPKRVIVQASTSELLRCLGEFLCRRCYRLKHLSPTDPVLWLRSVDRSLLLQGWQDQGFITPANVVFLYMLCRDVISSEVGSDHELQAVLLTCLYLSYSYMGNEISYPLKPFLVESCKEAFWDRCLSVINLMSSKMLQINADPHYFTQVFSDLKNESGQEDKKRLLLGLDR
Summary of the method: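 Kinase activity assayed with histone H1 as protein substrate and ATP at 15 μM final; procedure otherwise as previously described.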

Compound	IC50 [1] [µM]	IC50 [2] [µM]	IC50 [3] [µM]
CCn1cnc2ccc3nc(C(=N)NC(C)C)sc3c2c1=O	7.2	–	–
CCn1cnc2ccc3nc(C4=NCCN4)sc3c2c1=O	4.2	> 100	> 100
CC(C)n1cnc2ccc3nc(C(=N)NCCN(C)C)sc3c2c1=O	0.56	10	4
CC(C)CCn1cnc2ccc3nc(C4=NCCN4)sc3c2c1=O	> 10	> 10	> 10
CCn1cnc2ccc3nc(C(=N)NCCN(C)C)sc3c2c1=O	1.3	–	–
CCCn1cnc2ccc3nc(C4=NCCN4)sc3c2c1=O	1.6	> 100	> 100
CC(C)Cn1cnc2ccc3nc(C4=NCCN4)sc3c2c1=O	4.6	85	> 100
O=c1c2c(ccc3nc(C4=NCCN4)sc32)ncn1Cc1ccccc1	> 10	–	> 10
COc1ccc(Cn2cnc3ccc4nc(C5=NCCN5)sc4c3c2=O)cc1	> 10	> 10	–
CC(C)NC(=N)c1nc2ccc3ncn(C(C)C)c(=O)c3c2s1	9.4	–	–
CC(C)n1cnc2ccc3nc(C4=NCCN4)sc3c2c1=O	1.6	> 100	> 100
